ABCB6 inh 2 = human ABCB6 transporter inhibition. Q9NP58. fluorescence ratio to DMSO, % at 10 µM. AID 602162. 360,000 compounds, 0.19% hits. K562-ABCB6 porphyrin accumulation, flow cytometry, 1 h; active compounds read low;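 active means fluorescence ratio to DMSO below 75%, the collection mean minus 3 SD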;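 further: signal is porphyrin accumulated inside mitochondria; 100% equals median channel fluorescence of DMSO control wells; lower ratio means ABCB6 inhibition with less porphyrin fluorescence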
FXN GAA850 act = activators of GAA850 frataxin (FXN) promoter; HEK293 lucGAA850 FXN promoter luciferase reporter, 24 h; percent of 10 µM SAHA response; activation, % at 6 µM; 360,000 compounds, 0.56% hits; AID 540364;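 active means activation above the average of all compounds screened plus 3 SD, cutoff fixed separately per campaign, cut at about 7.5% in these data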;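 further: 0% = DMSO wells and 100% = 10 µM SAHA wells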
STAT3 act = STAT3 signaling activation; activation (% of control), % at 5.6 µM; U3A cells, IL-6 STAT3-luciferase reporter, luminescence; 100% = signal with IL-6 EC80 alone; 190,000 compounds, 0.91% hits;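 active means activation above the screen-wide mean of compound activation plus 3 SD, cut at about 130% in these data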;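 further: 0% = background luminescence of wells with medium and substrate only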
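Test system: STAT3-luciferase reporter U3A cells; Detection: reporter luminescence signal; Times: 1 h compound pre-exposure, 6 h IL-6 stimulation, 37 °C; Benchmarks: IL-6-only high control; Also added: IL-6 stimulus at 33 ng/mL final.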
AHR act = activates the human aryl hydrocarbon receptor; P35869; AHR-responsive luciferase reporter cells, luminescence; activation, % at 5 µM; 320,000 compounds, 2.5% hits; AID 2796; in the data active means activation above about 47%;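 further: 0% = vehicle wells and 100% = reference agonist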
AHR act cf = confirmation of human aryl hydrocarbon receptor activators | activation, % at 9 µM | 2,300 compounds, 87% hits | shares compounds with AHR act | human cells, AHR-responsive luciferase reporter, luminescence; in the data active means activation above about 49%;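 further: HepG2 hepatoma cells carrying a DRE-driven firefly luciferase reporter; 0% = vehicle wells and 100% = reference agonist wells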
PXR act counter = counter-screen for AHR activators: human PXR activators; activation, % at 11.6 µM; shares compounds with AHR act; cell-based PXR reporter, luciferase luminescence; 2,300 compounds, 88% hits; in the data active means activation above about 11%;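 further: human hepatoma DPX-2 cells expressing full-length human PXR; 0% = DMSO and 100% = reference agonist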
Target sequence (O75469 whole entry, looked up): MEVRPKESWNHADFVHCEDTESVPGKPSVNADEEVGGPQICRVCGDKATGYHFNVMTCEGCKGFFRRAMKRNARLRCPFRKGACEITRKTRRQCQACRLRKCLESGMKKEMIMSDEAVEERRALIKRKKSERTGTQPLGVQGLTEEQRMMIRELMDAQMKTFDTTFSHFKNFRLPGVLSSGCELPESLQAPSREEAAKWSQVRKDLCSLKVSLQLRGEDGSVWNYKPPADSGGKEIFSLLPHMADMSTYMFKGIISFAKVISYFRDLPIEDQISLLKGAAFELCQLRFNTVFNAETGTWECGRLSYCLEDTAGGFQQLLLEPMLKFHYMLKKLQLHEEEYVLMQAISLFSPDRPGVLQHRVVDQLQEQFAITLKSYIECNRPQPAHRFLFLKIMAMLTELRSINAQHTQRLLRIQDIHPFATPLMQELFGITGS
Active calls of the source: *; . = not tested or not shown. Sampled rows, rich in hits. Any-hit rate of the full collection: about 3.3%.

SMILES	ABCB6 inh 2	FXN GAA850 act	STAT3 act	AHR act	AHR act cf	PXR act counter
CN(C)c1ccc(Nc2ncnc3ccc(Br)cc23)cc1	96	-5	.	92*	47	10
CCc1cccc(CC)c1NC(=S)NCC(c1cccnc1)N1CCOCC1 (stereo not drawn)	98	2	99	1	.	.
CCOc1ccc2[nH]c(=O)c(C(c3nnnn3Cc3ccco3)N3CCN(C)CC3)cc2c1 (stereo not drawn)	99	4	99	4	.	.
CCCCn1nc(-c2ccccc2)c2nc3ccccc3nc21	.	.	96	3	.	.
Cc1ccccc1NS(=O)(=O)c1cc(C(=O)Nc2cccnc2)ccc1C	92	0	.	83*	70*	104*
CCn1c(=O)c(C(=O)Nc2ncccc2O)c(O)c2ccccc21	89	1	.	10	.	.
CC(=O)Nc1nc2cc([N+](=O)[O-])ccc2s1	93	-1	.	-1	.	.
c1ccc(-c2n[nH]c(-c3ccccn3)n2)cc1	91	4	91	90*	81*	24*
Cc1cccc(NC(=S)N/N=C/c2ccc3c(c2)OCO3)c1	101	0	103	94*	71*	87*
COc1cccc(N=c2oc3ccccc3cc2-c2nc3ccccc3[nH]2)c1	99	-2	143*	92*	132*	23*
CC(C)(NC(=O)N1CCOCC1)c1cccc(C(C)(C)NC(=O)N2CCOCC2)c1	92	0	96	0	.	.
COc1cc(C(=S)N2CCOCC2)ccc1OC(=O)c1ccccc1[N+](=O)[O-]	84	0	.	3	.	.
CCNC(=S)N=Nc1c(O)[nH]c2ccc(C(C)C)cc12	100	-1	99	123*	72*	80*
Cc1cc(NC(=O)c2ccccc2)nc2c1c(=O)oc1ccccc12	94	-3	99	24	.	.
O=C(COC(=O)CCCNC(=O)c1ccc(Cl)cc1)Nc1ccc(Br)cc1	101	2	87	0	.	.
O=C(CSc1nc(=O)n(CCN2CCOCC2)c2c1CCCC2)Nc1cccc([N+](=O)[O-])c1	100	1	.	0	.	.
O=C(N/N=C/c1cc(Br)cs1)c1ccccc1[N+](=O)[O-]	91	-1	99	6	.	.
Cc1cccc(S(=O)(=O)c2c(N)n(-c3ccccc3)c3nc4ccccc4nc23)c1	90	-1	105	4	.	.
Cn1c2ccccc2c2cc(/C=C(\NC(=O)c3ccccc3)C(=O)O)ccc21	95	3	.	13	.	.
COc1c2occc2c(OC)c2c(=O)cc(C(F)(F)F)oc12	102	-1	100	84*	86*	22*
Cc1cc(NC(=O)Nc2ccc(Cl)c(Cl)c2)no1	94	1	.	14	.	.
O=C1c2ccccc2C(=O)c2c1cccc2N(CCO)CCO	98	0	.	131*	14	8
Cc1nc2ccc(Cl)cc2nc1C	98	0	.	1	.	.
O=C(Nc1nccs1)c1ccc(-c2ccc(Cl)cc2)o1	93	4	90	84*	37	26*
CCOc1ccc(C(C)=O)cc1COC(=O)CCc1cc(OC)c(OC)c(OC)c1	96	0	.	5	.	.
SMILES	ABCB6 inh 2	FXN GAA850 act	STAT3 act	AHR act	AHR act cf	PXR act counter
COc1cccc2c1OC1(N3CCOCC3)CCCCC1C2C[N+](=O)[O-] (stereo not drawn)	101	-1	.	.	.	.
Cc1ccc(C)c(OCCSc2nnc(-c3cccnc3)n2N)c1	98	-2	104	94*	66*	30*
CCc1ccc(NC(=O)CSc2nnc(-c3cnccn3)n2C)cc1	107	-1	.	12	.	.
Cc1ccc2nc(C)c3c(c2c1)N(c1ccc(F)cc1)CC3	89	-2	.	-1	.	.
Cc1cc(N)ccc1N=Nc1c(C)n(C)n(-c2ccccc2)c1=O	103	5	109	87*	119*	25*
O=C(Nc1ccc2c(c1)OCO2)c1ccc(Cl)s1	93	4	120	113*	85*	34*
Cc1cc(Nc2ccc(Br)c(C)c2)n2nc(C)nc2n1	106	2	89	85*	46	12*
Cc1ccc(NC(=S)Nc2cccc3ccccc23)cc1F	99	3	.	84*	75*	112*
CC1(C)CC(=O)C(N=Nc2ccc(OC(F)F)cc2)=C(O)C1	88	2	92	0	.	.
CN(C)S(=O)(=O)c1cccc(C(=O)N=C2N=C3C=CC(Cl)=CN3Cc3ccccc32)c1	97	5	.	97*	50*	32*
CC[C@H](C)[C@H](NS(=O)(=O)c1ccc(C)cc1)C(=O)N1CCC(C(=O)N[C@@H](C)C(=O)O)CC1	84	1	108	2	.	.
COc1ccc(-c2coc3cc(OC)cc(OC)c3c2=O)cc1	103	2	.	93*	132*	26*
COc1cc(NC(=O)CCCNC(=O)Cn2cnc3sc(C)c(C)c3c2=O)cc(OC)c1OC	97	-2	.	-1	.	.
O=C(Nc1ccccc1Oc1ccccc1)c1ccccc1F	98	1	104	119*	131*	20*
COc1cccc(-c2nc(-c3ccc(Br)o3)no2)c1	94	3	.	86*	136*	28*
COc1ccccc1-c1cc(-c2cc(Cl)ccc2O)n[nH]1	94	0	117	32	.	.
CC(C)C[C@H]1CN(CCCC[C@@H]2CNC(=O)C(=O)N2CCc2ccccc2)C(=O)C(=O)N1Cc1ccccc1	93	.	.	.	.	.
COc1ccc(-c2nc(C(N)=O)c3[nH]c(=O)n(-c4cccc(C)c4)c3n2)c(OC)c1	92	3	101	98*	67*	20*
N#C/C(=C1\CCCN1)c1nc2ccccc2c(=O)[nH]1	95	-1	97	15	.	.
N#CCCN(Cc1ccccc1)C(=O)Nc1ccc(F)cc1	99	0	.	0	.	.
COc1ccccc1-n1cc(-c2ccc(C)cc2)[nH]c1=S	96	-3	.	109*	87*	97*
O=C(O)COn1c(-c2ccccc2)nc2ccc([N+](=O)[O-])cc21	103	2	113	141*	53*	.
CCOC(=O)C1CNc2cc(S(=O)(=O)CC)ccc2O1 (stereo not drawn)	103	-3	102	2	.	.
COc1ccccc1NC(=O)c1oc2ccccc2c1C	100	3	.	.	.	.
CCC(C)C(=O)Nc1nc(C)c(-c2csc(Nc3cc(Cl)ccc3OC)n2)s1 (stereo not drawn)	98	1	93	85*	56*	30*
SMILES	ABCB6 inh 2	FXN GAA850 act	STAT3 act	AHR act	AHR act cf	PXR act counter
COc1ccc(NC(=O)COC(=O)c2cc(C)oc2C)c([N+](=O)[O-])c1	97	2	.	-2	.	.
CCOC(=O)C1CCN(S(=O)(=O)c2cc3c(cc2C)NC(=O)CO3)CC1	98	0	.	0	.	.
Cc1cccc(-n2c(=O)[nH]c3c(C(N)=O)nc(CC(C)C)nc32)c1	84	-1	109	30	.	.
COc1cc(NC(=O)C(C)Oc2ccccc2)c(OC)cc1NC(=O)c1ccccc1 (stereo not drawn)	125	3	.	82*	100*	14*
COc1ccc(Cl)cc1NC(=O)CCc1ccccc1	95	2	86	-1	.	.
C=CCOC(=O)c1c(C)nc2cc3c(cc2c1C)OCO3	98	3	90	108*	56*	53*
